Test results taken from ChEMBL document CHEMBL3797043 (Bioorg Med Chem Lett, 2016).
Calls of active or inactive are those of the source. The calls are words filed in the database; no cut-off is given here.

Key:
Mus musculus [1] = test: Analgesic effect in ICR mouse assessed as tail flick latencies at 50 mg/kg, ip measured 10 to 60 mins post dose by tail flick test; assay type: functional, organism-based
Procedure, shortened: (§1)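 Male ICR mice (18–22 g), blinded observers. Compounds in DMSO stock, diluted in Ringer's solution (final DMSO <10%), given ip in 0.1 mL. Distal 2–3 cm of tail immersed in 52°C ± .5 water; withdrawal latency (s) recorded before dosing and at 10, 20, 30, 45, 60 min after. ≥6 mice per compound per dose; mean ± SEM; two-way ANOVA with Bonferroni test.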

[2] = biological target: Pancreatic elastase (Sus scrofa) (UniProt P08419+P00772); test: Inhibition of porcine pancreatic elastase at 10 uM using N-Succinyl-ala-ala-ala-p-nitroanilide substrate assessed as reduction in p-nitroaniline release measured over 5 mins; assay type: protein assay
Procedure, shortened: (§2)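 Commercial porcine enzymes (liver esterase, pancreatic elastase) assayed in microplates. The mix held enzyme, 100 uM chromogenic substrate, 0.125 M TrisCl and 0.2 mM EDTA at pH 8.0. Each reaction was started by adding substrate. Release of p-nitrophenol (esterase) or p-nitroaniline (elastase) was followed at 400 nm, with control rates linear over at least 5 min.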

Liver carboxylesterase = biological target: T1, Liver carboxylesterase (Sus scrofa, UniProt Q29550); test: Inhibition of porcine liver esterase using 4-nitrophenyl butyrate substrate assessed as reduction in p-nitrophenol release measured over 5 mins; procedure, shortened: as §2
T1 sequence (Q29550 whole entry): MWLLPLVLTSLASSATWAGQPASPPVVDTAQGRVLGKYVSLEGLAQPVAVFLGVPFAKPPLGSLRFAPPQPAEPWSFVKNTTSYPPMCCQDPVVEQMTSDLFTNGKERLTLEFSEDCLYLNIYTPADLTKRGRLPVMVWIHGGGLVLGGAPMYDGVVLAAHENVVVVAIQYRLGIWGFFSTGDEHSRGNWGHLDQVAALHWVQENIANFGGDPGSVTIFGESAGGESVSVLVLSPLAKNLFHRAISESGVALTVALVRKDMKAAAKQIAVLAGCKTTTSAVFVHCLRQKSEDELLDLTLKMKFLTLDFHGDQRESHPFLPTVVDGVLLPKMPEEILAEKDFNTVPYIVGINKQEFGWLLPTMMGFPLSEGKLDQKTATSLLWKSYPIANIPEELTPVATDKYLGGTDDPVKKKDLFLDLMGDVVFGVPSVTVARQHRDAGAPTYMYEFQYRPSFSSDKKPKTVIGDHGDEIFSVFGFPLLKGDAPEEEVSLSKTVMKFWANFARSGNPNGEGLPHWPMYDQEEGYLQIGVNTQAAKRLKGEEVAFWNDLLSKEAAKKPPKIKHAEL

Mus musculus [3] = test: Analgesic effect in ICR mouse assessed as tail flick latencies at 20 to 40 mg/kg, ip measured 10 to 60 mins post dose by tail flick test; assay type: functional, organism-based; procedure, shortened: as §1
[4] = biological target: T2, Fatty-acid amide hydrolase 1 (Homo sapiens) (UniProt O00519); test: Inhibition of MBP-fused human recombinant FAAH with truncated N-terminal transmembrane domain expressed in Escherichia coli T7 assessed as enzyme inactivation rate constant using D-AMC substrate incubated for 2 hrs by fluorescence based assay
T2 sequence (whole entry): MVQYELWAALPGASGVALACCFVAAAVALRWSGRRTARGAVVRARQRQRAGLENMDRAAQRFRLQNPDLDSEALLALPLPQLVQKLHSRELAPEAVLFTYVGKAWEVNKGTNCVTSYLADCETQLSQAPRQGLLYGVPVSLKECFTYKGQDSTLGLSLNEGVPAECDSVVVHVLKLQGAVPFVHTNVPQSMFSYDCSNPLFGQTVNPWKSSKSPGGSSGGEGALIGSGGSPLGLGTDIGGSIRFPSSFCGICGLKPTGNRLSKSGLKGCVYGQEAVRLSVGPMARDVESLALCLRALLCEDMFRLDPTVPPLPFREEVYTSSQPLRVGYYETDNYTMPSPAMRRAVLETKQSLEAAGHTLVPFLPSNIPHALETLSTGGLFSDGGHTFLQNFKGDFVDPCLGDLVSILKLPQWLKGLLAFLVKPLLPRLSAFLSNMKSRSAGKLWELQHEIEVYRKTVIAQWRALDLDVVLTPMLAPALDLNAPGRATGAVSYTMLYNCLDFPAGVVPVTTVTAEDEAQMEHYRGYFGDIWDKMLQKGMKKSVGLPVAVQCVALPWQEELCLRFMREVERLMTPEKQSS
Procedure, shortened: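 Human FAAH residues 34–579 as an MBP fusion, expressed in E. coli T7 Express with IPTG induction, then purified by amylose affinity and S100 chromatography. Substrate D-AMC at 5 μM final in 125 mM Tris-Cl, 1 mM EDTA, 0.1% BSA, pH 8.0, 37 °C; ex 351/em 430 nm. Apparent first-order k_i' measured at several inhibitor levels and fitted for k_inact and K_i (D-AMC Km 0.52 μM).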

Mus musculus [5] = test: Analgesic effect in ICR mouse assessed as tail flick latencies at 20 to 100 mg/kg, ip measured 10 to 60 mins post dose by tail flick test; assay type: functional, organism-based; procedure, shortened: as §1
[6] = biological target: T2, Fatty-acid amide hydrolase 1 (Homo sapiens); test: Time dependent inhibition of MBP-fused human recombinant FAAH with truncated N-terminal transmembrane domain expressed in Escherichia coli T7 using D-AMC substrate measured over 40 mins by fluorescence based assay; conditions: TDE = time-dependent effect
Procedure, shortened: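 MBP–FAAH (residues 34–579, E. coli) at 3 μg protein per well, 8 pM active enzyme, with 5 μM D-AMC in Tris-Cl/EDTA/0.1% BSA pH 8.0 at 37 °C; DMSO ≤1%. Reactions started with enzyme; fluorescence read at ex 351/em 430 nm over 40 min. […] Ki from IC50 = Ki(1+[S]/Km)+[Et]/2.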

[7] = biological target: T3, Fatty-acid amide hydrolase 1 (Homo sapiens, UniProt O00519); test: Inhibition of MBP-fused human recombinant FAAH with truncated N-terminal transmembrane domain expressed in Escherichia coli T7 using D-AMC substrate measured over 40 mins by fluorescence based assay
T3 sequence (O00519 whole entry): T2 sequence (whole entry)

SMILES	Activity (Mus musculus [1])	inhibition [2]	IC50 (Liver carboxylesterase) [nM]	further results
O=C(Oc1cccnc1)N1CCC(c2nc(C3=NOC(c4ccccc4)C3)cs2)CC1 (stereo not given)	inactive			
O=C(Oc1ccccc1Cl)N1CCC(c2nc(C3=NOC(c4ccccc4)C3)cs2)CC1 (stereo not given)		inactive	870	
O=C(Oc1ccccc1)N1CCC(c2nc(C3=NOC(c4ccccc4)C3)cs2)CC1 (stereo not given)	Active	inactive	2400	Activity (Mus musculus [3]): inactive
O=C(Nc1cccnc1)N1CCC(Cc2cccc(Oc3ccc(C(F)(F)F)cn3)c2)CC1				K [4]: 0.0033 s⁻¹
O=C(Nc1cccnn1)N1CCC(c2nc(C3=NOC(c4ccccc4)C3)cs2)CC1 (stereo not given)	Active			Activity (Mus musculus [3]): inactive
Cc1ccccc1OC(=O)N1CCC(c2nc(C3=NOC(c4ccccc4)C3)cs2)CC1 (stereo not given)		inactive	840	
N#Cc1ccc(OC(=O)N2CCC(c3nc(C4=NOC(c5ccccc5)C4)cs3)CC2)cc1 (stereo not given)	Active			Activity (Mus musculus [5]): Dose-dependent effect
O=C(Nc1nccs1)N1CCC(c2nc(C3=NOC(c4ccccc4)C3)cs2)CC1 (stereo not given)		inactive	> 10000	
COc1ccc(OC(=O)N2CCC(c3nc(C4=NOC(c5ccccc5)C4)cs3)CC2)cc1 (stereo not given)	inactive			
O=C(Nc1cnccn1)N1CCC(c2nc(C3=NOC(c4ccccc4)C3)cs2)CC1 (stereo not given)	Active			Activity (Mus musculus [3]): inactive
O=C(Nc1ccccc1)N1CCC(c2nc(C3=NOC(c4ccccc4)C3)cs2)CC1 (stereo not given)		inactive	5600	
O=C(Oc1ccccc1)N1CCC(c2nc(C3=NOC4(CCCc5ccccc54)C3)cs2)CC1 (stereo not given)				inhibition [6]: tde; Ki [7]: 2.73 nM
O=C(Oc1ccc(Cl)cc1)N1CCC(c2nc(C3=NOC(c4ccccc4)C3)cs2)CC1 (stereo not given)		inactive	470	
